# JMJD2C inh: human JMJD2C demethylase inhibition | Q9H3R0 | GST-JMJD2C(1-420) H3K9me3 demethylation, DELFIA europium | inhibition, % at 2.35 µM | 330,000 compounds, 0.069% hits;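 active = more than half of a compound's replicate wells show inhibition beyond 50%, single wells judged on their own value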;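 note: signal counts dimethyl H3K9 product captured on neutravidin plate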
# VLA-4 inh: inhibition in a human VLA-4 binding assay. inhibition, % (about 7 µM as worked out from the volumes in the protocol). P13612. 330,000 compounds, 0.2% hits. VLA-4 expressing cells, ligand binding flow cytometry; in the data active = inhibition above about 50%
# Target sequence (P13612 whole entry, looked up): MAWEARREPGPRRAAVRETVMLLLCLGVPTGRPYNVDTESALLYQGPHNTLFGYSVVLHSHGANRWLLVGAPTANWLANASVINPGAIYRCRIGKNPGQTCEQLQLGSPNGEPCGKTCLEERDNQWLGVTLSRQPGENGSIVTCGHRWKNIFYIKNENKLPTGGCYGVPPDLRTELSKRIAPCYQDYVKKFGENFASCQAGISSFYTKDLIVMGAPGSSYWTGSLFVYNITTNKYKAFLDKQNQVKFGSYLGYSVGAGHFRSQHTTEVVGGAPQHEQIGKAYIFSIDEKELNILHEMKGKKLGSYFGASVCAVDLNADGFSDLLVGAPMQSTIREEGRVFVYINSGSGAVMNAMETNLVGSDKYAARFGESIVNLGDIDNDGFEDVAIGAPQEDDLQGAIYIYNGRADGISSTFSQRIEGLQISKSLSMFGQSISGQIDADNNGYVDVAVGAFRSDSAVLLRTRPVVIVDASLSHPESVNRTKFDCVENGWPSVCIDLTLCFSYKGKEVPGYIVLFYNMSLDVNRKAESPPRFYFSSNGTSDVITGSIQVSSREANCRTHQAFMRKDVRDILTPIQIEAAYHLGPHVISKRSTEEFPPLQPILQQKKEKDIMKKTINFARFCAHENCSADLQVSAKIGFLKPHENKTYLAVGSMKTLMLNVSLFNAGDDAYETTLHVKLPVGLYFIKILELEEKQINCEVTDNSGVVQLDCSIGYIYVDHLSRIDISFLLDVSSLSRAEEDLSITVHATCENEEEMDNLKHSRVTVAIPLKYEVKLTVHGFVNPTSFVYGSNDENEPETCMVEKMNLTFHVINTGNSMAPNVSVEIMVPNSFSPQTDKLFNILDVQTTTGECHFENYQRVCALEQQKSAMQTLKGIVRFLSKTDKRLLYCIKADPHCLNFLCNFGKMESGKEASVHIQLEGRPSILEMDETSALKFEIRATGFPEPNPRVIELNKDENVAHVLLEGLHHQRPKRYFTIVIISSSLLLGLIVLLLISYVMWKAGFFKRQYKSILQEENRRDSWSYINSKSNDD
# procasp3 activ: activates human procaspase-3; recombinant procaspase-3 D3A, Ac-DEVD-pNA absorbance 405 nm; activation, % at 8.5 µM; 330,000 compounds, 0.11% hits;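 active = activation above the mean of all tested compounds plus 3 SD, cut at about 21% in these data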
#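 System: Procaspase-3 D3A mutant. Medium: Zinc-free 300 mM NaCl, 50 mM HEPES, 0.01% Triton X-100. Schedule: 1 h preincubation plus 2 h reaction at 25 °C. Measured by: 405 nm absorbance of p-nitroaniline, reads at 0 and 120 min. Read-out: percent activation relative to control range.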
# proCasp7 act: counter-screen: procaspase-7 (human) activation. P55210. recombinant procaspase-7, Ac-DEVD-pNA absorbance 405 nm; D23A/D198A/D206A triple mutant, cannot self-cleave; scale: DMSO 0, 5 µM enzyme 100. 330,000 compounds, 0.093% hits. AID 463210. activation, % at 8.5 µM;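 active = percent activation above the screen-wide mean plus 3 SD, cut at about 25% in these data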
#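 System: Uncleavable procaspase-7 mutant enzyme; Amount: 2 µM procaspase-7 mutant as dispensed; Schedule: 1 h compound preincubation, 2 h substrate cleavage, 25 °C; Measured by: 405 nm absorbance of p-nitroaniline; Evaluation: percent activation from buffer-corrected 0–120 min absorbance change; Control set: low DMSO alone, high DMSO plus 5 µM PC-7.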
# Lipid droplet: modulators of hepatic lipid droplet formation; AML12 mouse hepatocytes, oleate lipid droplets, BODIPY imaging; inhibition, % at 6.5 µM; 240,000 compounds, 0.4% hits; AID 1656;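 active = lipid droplet intensity inhibited by at least 50%, with more than 500 cells counted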
#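 Technique: fluorescence imaging, 20x objective, two fields per well / Assay system: AML12 hepatocytes (mouse) / Measure: % inhibition of lipid droplet signal / Doses: 6.5 µM single-point dosing / Incubation: overnight exposure / Reagent: 100 µM oleic acid challenge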
# GRK2 aptamer HTS: human GRK2 inhibition via aptamer displacement. P25098. bead flow cytometry, FAM-aptamer displacement from GRK2. inhibition of aptamer binding, % at 10 µM. 330,000 compounds, 0.59% hits. AID 488847;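 active = inhibition of aptamer binding above 40%, roughly 3 SD of noise, on plates passing a quality check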;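 note: median bead fluorescence of bound FAM aptamer so fluorescent compounds give negative values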
# VLA-4 allo CP: human VLA-4 allosteric modulation in cherry picked compounds; AID 2813; U937 cells, HUTS-21 LIBS mAb binding, flow cytometry; LDV ligand present at threefold Kd; inhibition, % at 6.7 µM; shares compounds with VLA-4 inh; 1,300 compounds, 2% hits; in the data active = inhibition above about 40%
# A number is an active result; . = inactive; / = not tested or not shown. Shown are actives, neighbours in structure and some others; about 1.3% of the full set was active somewhere.
SMILES,JMJD2C inh,VLA-4 inh,procasp3 activ,proCasp7 act,Lipid droplet,GRK2 aptamer HTS,VLA-4 allo CP
CCOC(=O)C1CCCCN1Cc1cccc(F)c1 (stereo unspecified),.,.,.,.,.,.,/
O=C(Nc1nc(-c2cccc([N+](=O)[O-])c2)cs1)c1cccc([N+](=O)[O-])c1C(=O)O,.,.,.,.,.,.,/
COc1ccc(C)cc1NC(=O)NCc1ccc(F)cc1,.,.,.,.,.,.,.
O=C(Nc1ccc(Cl)c(Cl)c1)OCc1cncs1,.,.,.,.,.,.,.
Cc1csc(N2CCCC2c2nc3cc(C(F)(F)F)ccc3n2CCOCCO)n1 (stereo unspecified),.,.,.,.,/,.,/
Cc1cc(C)n(-c2nc3c(c(=O)[nH]c(=O)n3C)n2Cc2cccc(Br)c2)n1,.,54.2,.,.,/,.,.
COc1cc2sc(-c3ccccc3OC)c(-c3ccc(OCCN4CCOCC4)cc3)c2cc1OC,/,/,.,.,/,.,.
COc1ccccc1N1CCN(C(=O)CCC(=O)Nc2nnc(C(C)C)s2)CC1,.,.,.,.,.,.,/
COc1ccc(NC(=O)N2CCC(C(=O)c3ccc(F)cc3)CC2)cc1,.,.,.,.,/,.,/
O=C(CSc1nnc(-c2ccc(Cl)cc2)n1Cc1ccco1)NCc1ccc2c(c1)OCO2,.,89,.,.,.,.,.
CCC(CC)NC(=O)Nc1cccc(C)c1C,.,.,.,.,.,.,.
COCCn1c(-c2ccco2)nc2nc3ccccc3nc21,.,92.3,.,.,.,.,.
c1ccc(-c2nnc(-c3ccco3)o2)cc1,.,.,.,.,.,.,/
CCN(CC)C(=O)Cn1c(=O)n(CCCC(=O)NCc2ccc3c(c2)OCO3)c(=O)c2sccc21,.,.,.,.,.,.,/
COc1ccccc1CCC(=O)OCC(=O)Nc1cccc(S(=O)(=O)N2CCOCC2)c1,.,.,.,.,/,.,/
COc1cccc(N2CCN(CC(=O)NC3=Nc4ccccc4N=C(C)C3c3ccccc3)CC2)c1 (stereo unspecified),.,.,.,.,.,.,/
COc1ccc(N(C(=O)c2cnsn2)C(C(=O)NC2CCCCC2)c2ccncc2)cc1 (stereo unspecified),.,.,.,.,.,.,.
Nc1ccccc1-c1nc2ccccc2s1,.,.,.,.,.,.,/
Cc1ccc2c(c1)N(CC(=O)NCC(C)c1ccccc1)C(=O)c1cccnc1O2 (stereo unspecified),.,53.4,.,.,.,.,.
CC1(C)C(C(=O)O)N2C(=O)C(NC(=O)Cc3ccccc3)C2S1=O (stereo unspecified),.,59.0,.,.,/,.,.
OCCC1CN(Cc2cnc(-c3ccccc3)s2)CCN1C1CCCC1 (stereo unspecified),.,.,.,.,.,.,.
Cc1nc2cc(-c3ccc(Cl)cc3)nn2c(C)c1CCC(=O)NCc1ccco1,.,52.3,.,.,/,.,.
CC1CN(S(=O)(=O)c2ccc(C(=O)Nc3ccccc3F)cc2)CC(C)O1 (stereo unspecified),.,.,.,.,/,.,/
CCCN(CC(=O)Nc1ccccc1OC)C(=O)Cn1c(=O)oc2ccccc21,/,/,/,/,/,/,.
COc1cc(OC)c(N(C)S(=O)(=O)c2cccc(C(=O)NC3=NCCS3)c2)cc1Cl,.,.,.,.,.,.,/
SMILES,JMJD2C inh,VLA-4 inh,procasp3 activ,proCasp7 act,Lipid droplet,GRK2 aptamer HTS,VLA-4 allo CP
CCN(Cc1ccccc1)C(=O)c1ccc2c(=O)n3c(nc2c1)CCC3,.,.,.,.,/,.,/
CCN(CC)S(=O)(=O)c1cccc(NC(=O)c2cc(-c3cccs3)nn2-c2ccccc2)c1,.,.,.,.,.,.,/
CC(C)NC(=O)CS(=O)(=O)c1ccccc1,.,50,.,.,.,.,.
Cc1ccc(SCC(=O)OCC(=O)NC2CCCCCCC2)cc1,.,55,.,.,/,.,.
O=C(CN1CCOCC1)c1c[nH]c2ccccc12,.,.,.,.,/,.,/
COc1ccccc1NS(=O)(=O)c1ccc2[nH]c(=S)oc2c1,.,.,.,.,/,.,/
Cc1onc(-c2ccccc2)c1C(=O)NNC(=S)NC(=O)c1ccc2c(c1)OCO2,.,.,.,.,.,.,/
Cc1cccc(-n2cc(-c3ccccc3)c3c(N4CCOCC4)ncnc32)c1,.,.,.,.,.,.,/
CCn1c(C)nc2cc(C(=O)NNC(=O)Nc3ccc(Cl)c(Cl)c3)ccc21,.,.,.,.,.,.,/
COc1ccc(NC(=O)CS(=O)c2cccc(Cl)c2)cc1 (stereo unspecified),.,.,.,.,.,.,/
COC(=O)C1=C(NC(=O)COc2ccc3ccccc3c2)CCS1,.,.,.,.,.,.,.
CCCCCn1c(=S)[nH]c2ncccc2c1=O,.,.,.,.,/,.,/
CC1CN(C(=O)Cn2c(=O)oc3ccccc32)CC(C)O1 (stereo unspecified),.,.,.,.,.,.,.
COc1ccc2c(-c3ccc(OCCN4CCCCC4)cc3)c(-c3ccccc3OC)sc2c1,/,/,.,.,/,.,.
COc1ccc(CC(=O)NC2CCS(=O)(=O)C2)cc1 (stereo unspecified),.,.,.,.,/,.,/
Cc1nc2scc(C)n2c(=O)c1S(=O)(=O)Nc1ccc(N2CCOCC2)cc1,.,.,.,.,.,.,/
Cc1cc2nc3c(c(=O)n2[nH]1)CCCC3,.,91.2,.,.,.,.,.
Cc1ccc(-c2nc(-c3ccccc3)no2)cc1,.,94.7,.,.,.,.,.
O=C(COC(=O)c1c(Cl)cccc1Cl)NC1CCCCCCC1,.,.,.,.,/,.,.
CCn1cc(/C=N\NC(=O)c2c[nH]c3ccccc23)c(C)n1,.,.,.,.,.,.,/
O=C(Nc1ccccc1)OCc1cnc(Cl)s1,.,.,.,.,.,.,.
NS(=O)(=O)c1ccc(NC(=O)Nc2ccccc2)cc1,.,.,.,.,.,.,.
CCOC(=O)N1CCN(C(=O)CN(C)S(=O)(=O)c2ccc3c(c2)C(C)(C)C(=O)N3C)CC1,.,.,.,.,/,.,.
CC(C)OC(=O)c1c(NC(=O)C2CC=CCC2C(=O)O)sc2c1CCCCC2 (stereo unspecified),.,.,.,.,.,.,/
CCCCNC(=S)Nc1cccc(S(=O)(=O)NC2=NCCC2)c1,.,.,.,.,/,.,/
O=C(N1CCN(c2ccccn2)CC1)N1c2ccccc2Sc2ccccc21,.,66.5,.,.,.,.,.
O=C(Nc1ccccc1)OCc1cncs1,.,.,.,.,.,.,.

# Compound activity (PubChem BioAssay)
